Measured values published in ChEMBL document CHEMBL4428027, “3-Hydroxypyrimidine-2,4-diones as Selective Active Site Inhibitors of HIV Reverse Transcriptase-Associated RNase H: Design, Synthesis, and Biochemical Evaluations” (J Med Chem, 2016).
pIC50: −log10 of the molar value.

Tests used:
[1] = molecular target: T1, Human immunodeficiency virus type 1 reverse transcriptase (Human immunodeficiency virus 1, UniProt Q72547); test: Inhibition of polymerase activity of HIV1 reverse transcriptase using poly(rA)-oligo(dT)16 and [3H]-TTP incubated for 20 mins by liquid scintillation spectrometry; settings: for pIC50: read-out: IC50
Outline: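 Reaction mix: 10 µM [3H]-TTP, 40 nM poly(rA)-oligo(dT)16, 50 mM Tris-HCl pH 7.4 (37°C), 60 mM KCl, 5 mM MgCl2. Started with 10 nM RT; 20 min at 37°C. Quenched in ice-cold 10% TCA with 20 mM sodium pyrophosphate, then glass-fibre filtered and washed with TCA and ethanol. Label incorporation read by liquid scintillation.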

[2] = molecular target: T1, Human immunodeficiency virus type 1 reverse transcriptase; test: Inhibition of RNase H activity of full length recombinant HIV1 reverse transcriptase assessed as reduction in nonspecific internal cleavage using HTS1 substrate; settings: read-out: IC50
Outline: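 Recombinant p66/p51 RT heterodimer. Fluorescent RNA/DNA duplex substrate HTS-1 measures internal cleavage. IC50 is the mean of at least three independent experiments.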

[3] = Toxicity against human HeLa P4/R5 cells; format: cell-based
[4] = molecular target: T1, Human immunodeficiency virus type 1 reverse transcriptase; test: Inhibition of re-constituted HIV1 reverse transcriptase RNase H domain fragment; settings: for pIC50: read-out: IC50
Outline: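 Secondary check using a catalytically active, isolated HIV RNase H domain fragment (reconstituted) with duplex substrate HTS-1.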

[5] = molecular target: T1, Human immunodeficiency virus type 1 reverse transcriptase; test: Inhibition of RNase H activity of full length recombinant HIV1 reverse transcriptase assessed as reduction in RNA 5'-end directed cleavage using HTS3 substrate; settings: for pIC50: read-out: IC50
[6] = molecular target: T1, Human immunodeficiency virus type 1 reverse transcriptase; test: Inhibition of RNase H activity of full length recombinant HIV1 reverse transcriptase assessed as reduction in DNA 3'-end cleavage using HTS2 substrate; settings: for pIC50: read-out: IC50
Outline: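 Recombinant p66/p51 RT heterodimer. Fluorescent RNA/DNA duplex substrate HTS-2 reports DNA 3′-end-directed (polymerase-dependent) cleavage. IC50 is the mean of at least three independent experiments.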

Question: What does the source list for `COc1cccc(-c2ccccc2Oc2cc(=O)n(O)c(=O)n2C)c1`?
Answer: IC50 [1]: Not Active; pIC50 [2]: 5.24; CC50 [3]: 6 µM; pIC50 [4]: 4.92; IC50 [5]: Not Active; IC50 [6]: Not Active

Question: What does the source list for `COc1ccccc1-c1ccc(Oc2cc(=O)n(O)c(=O)n2C)cc1`?
Answer: IC50 [1]: Not Active; pIC50 [2]: 5.55; CC50 [3]: 5 µM; pIC50 [4]: 5.21; pIC50 [5]: 4.66; IC50 [6]: Not Active

Question: With `COc1ccc(-c2cccc(Oc3cc(=O)n(O)c(=O)n3C)c2)cc1` as the compound, how does the IC50 [1] read?
Answer: Its IC50 is “Not Active”.

Question: What about the pIC50 [2] of the same compound?
Answer: The pIC50 was 6.40.

Question: What about the CC50 [3] of the same compound?
Answer: Its CC50 is 2.5 µM.

Question: And the pIC50 [4]?
Answer: The pIC50 was 5.74.

Question: And the pIC50 [5]?
Answer: Its pIC50 is 5.33.

Question: What about the pIC50 [6] of the same compound?
Answer: Its pIC50 is 5.40.

Question: For `Cc1ccc(-c2ccc(Nc3cc(=O)n(O)c(=O)n3C)cc2)cc1`, which IC50 [1] is on record?
Answer: The IC50 was “Not Active”.

Question: What about the pIC50 [2] of the same compound?
Answer: The pIC50 was 5.57.

Question: And the CC50 [3]?
Answer: Its CC50 is 5 µM.

Question: And the pIC50 [4]?
Answer: Its pIC50 is 5.72.

Question: What about the pIC50 [5] of the same compound?
Answer: The pIC50 was 5.18.

Question: And the pIC50 [6]?
Answer: Its pIC50 is 5.19.

Question: Which IC50 [1] does the source give for `Cn1c(Nc2ccc(-c3ccc(C(F)(F)F)cc3)cc2)cc(=O)n(O)c1=O` here?
Answer: Its IC50 is “Not Active”.

Question: What about the pIC50 [2] of the same compound?
Answer: Its pIC50 is 5.44.

Question: And the CC50 [3]?
Answer: The CC50 was 10 µM.

Question: And the pIC50 [4]?
Answer: The pIC50 was 5.66.

Question: And the pIC50 [5]?
Answer: Its pIC50 is 5.18.

Question: What about the pIC50 [6] of the same compound?
Answer: The pIC50 was 5.05.

Question: Which results are given for `Cn1c(Nc2ccc(-c3ccccc3)cc2)cc(=O)n(O)c1=O`?
Answer: IC50 [1]: Not Active; pIC50 [2]: 6.10; CC50 [3]: 6 µM; pIC50 [4]: 5.77; pIC50 [5]: 5.29; pIC50 [6]: 5.46

Question: For `Cn1c(Oc2cccc(-c3ccccc3)c2)cc(=O)n(O)c1=O`, which IC50 [1] is on record?
Answer: The IC50 was “Not Active”.

Question: And the pIC50 [2]?
Answer: The pIC50 was 6.00.

Question: And the CC50 [3]?
Answer: Its CC50 is 3 µM.

Question: What about the pIC50 [4] of the same compound?
Answer: The pIC50 was 5.41.

Question: And the pIC50 [5]?
Answer: The pIC50 was 4.82.

Question: And the IC50 [6]?
Answer: Its IC50 is “Not Active”.

Question: Which IC50 [1] does the source give for `COc1cccc(-c2cccc(Oc3cc(=O)n(O)c(=O)n3C)c2)c1` here?
Answer: Its IC50 is “Not Active”.

Question: And the pIC50 [2]?
Answer: Its pIC50 is 6.00.

Question: And the CC50 [3]?
Answer: The CC50 was 5 µM.

Question: What about the pIC50 [4] of the same compound?
Answer: Its pIC50 is 5.44.

Question: What about the pIC50 [5] of the same compound?
Answer: Its pIC50 is 5.03.

Question: And the pIC50 [6]?
Answer: Its pIC50 is 4.77.

Question: With `COc1ccc(-c2cccc(Nc3cc(=O)n(O)c(=O)n3C)c2)cc1` as the compound, how does the pIC50 [1] read?
Answer: The pIC50 was 5.44.

Question: And the pIC50 [2]?
Answer: The pIC50 was 6.30.

Question: And the CC50 [3]?
Answer: The CC50 was 3 µM.

Question: What about the pIC50 [4] of the same compound?
Answer: Its pIC50 is 5.96.

Question: And the pIC50 [5]?
Answer: The pIC50 was 5.51.

Question: What about the pIC50 [6] of the same compound?
Answer: Its pIC50 is 5.59.

Question: What does the source list for `Cn1c(Oc2cccc(-c3ccc(C(F)(F)F)cc3)c2)cc(=O)n(O)c1=O`?
Answer: IC50 [1]: Not Active; pIC50 [2]: 5.02; CC50 [3]: > 25 µM; IC50 [4]: Not Active; IC50 [5]: Not Active; IC50 [6]: Not Active

Question: Which results are given for `COc1cccc(OC)c1-c1cccc(Nc2cc(=O)n(O)c(=O)n2C)c1`?
Answer: IC50 [1]: Not Active; pIC50 [2]: 5.72; CC50 [3]: 8 µM; pIC50 [4]: 5.92; pIC50 [5]: 5.35; pIC50 [6]: 5.16

Question: With `COc1ccc(-c2cccc(Nc3cc(=O)n(O)c(=O)n3C)c2)c(OC)c1` as the compound, how does the pIC50 [1] read?
Answer: The pIC50 was 5.20.

Question: What about the pIC50 [2] of the same compound?
Answer: The pIC50 was 6.00.

Question: What about the CC50 [3] of the same compound?
Answer: Its CC50 is 6 µM.

Question: And the pIC50 [4]?
Answer: The pIC50 was 5.96.

Question: What about the pIC50 [5] of the same compound?
Answer: The pIC50 was 5.38.

Question: What about the pIC50 [6] of the same compound?
Answer: The pIC50 was 5.68.

Question: For `Cn1c(Oc2ccc(-c3ccccc3)cc2)cc(=O)n(O)c1=O`, which IC50 [1] is on record?
Answer: Its IC50 is “Not Active”.

Question: What about the pIC50 [2] of the same compound?
Answer: Its pIC50 is 5.72.

Question: And the CC50 [3]?
Answer: The CC50 was 5 µM.

Question: And the pIC50 [4]?
Answer: Its pIC50 is 5.68.

Question: What about the pIC50 [5] of the same compound?
Answer: The pIC50 was 5.22.

Question: And the pIC50 [6]?
Answer: The pIC50 was 5.28.

Question: Which IC50 [1] does the source give for `Cn1c(Nc2cccc(-c3cncnc3)c2)cc(=O)n(O)c1=O` here?
Answer: The IC50 was “Not Active”.

Question: What about the pIC50 [2] of the same compound?
Answer: Its pIC50 is 5.85.

Question: What about the CC50 [3] of the same compound?
Answer: Its CC50 is > 25 µM.

Question: What about the pIC50 [4] of the same compound?
Answer: The pIC50 was 6.05.

Question: And the pIC50 [5]?
Answer: Its pIC50 is 5.41.

Question: What about the pIC50 [6] of the same compound?
Answer: The pIC50 was 5.39.

Question: With `COc1ccc(-c2ccc(Oc3cc(=O)n(O)c(=O)n3C)cc2)cc1` as the compound, how does the IC50 [1] read?
Answer: Its IC50 is “Not Active”.

Question: What about the pIC50 [2] of the same compound?
Answer: The pIC50 was 5.80.

Question: And the CC50 [3]?
Answer: Its CC50 is 6 µM.

Question: And the pIC50 [4]?
Answer: The pIC50 was 5.33.

Question: What about the pIC50 [5] of the same compound?
Answer: Its pIC50 is 4.92.

Question: And the pIC50 [6]?
Answer: Its pIC50 is 4.96.

Question: With `COc1ccccc1-c1ccccc1Oc1cc(=O)n(O)c(=O)n1C` as the compound, how does the IC50 [1] read?
Answer: The IC50 was “Not Active”.

Question: And the pIC50 [2]?
Answer: The pIC50 was 5.09.

Question: And the CC50 [3]?
Answer: The CC50 was 8 µM.

Question: What about the pIC50 [4] of the same compound?
Answer: The pIC50 was 4.89.

Question: What about the IC50 [5] of the same compound?
Answer: Its IC50 is “Not Active”.

Question: And the IC50 [6]?
Answer: The IC50 was “Not Active”.

Question: With `Cn1c(Nc2cccc(-c3ccc(C#N)cc3)c2)cc(=O)n(O)c1=O` as the compound, how does the pIC50 [1] read?
Answer: Its pIC50 is 5.30.

Question: And the pIC50 [2]?
Answer: Its pIC50 is 6.15.

Question: And the CC50 [3]?
Answer: Its CC50 is 10 µM.

Question: What about the pIC50 [4] of the same compound?
Answer: Its pIC50 is 6.00.

Question: And the pIC50 [5]?
Answer: Its pIC50 is 5.47.

Question: And the pIC50 [6]?
Answer: The pIC50 was 5.64.

Question: With `O=c1cc(Nc2ccc(-c3ccccc3)cc2)[nH]c(=O)n1O` as the compound, how does the pIC50 [1] read?
Answer: Its pIC50 is 5.70.

Question: And the pIC50 [2]?
Answer: Its pIC50 is 6.60.

Question: What about the CC50 [3] of the same compound?
Answer: Its CC50 is > 25 µM.

Question: And the pIC50 [4]?
Answer: Its pIC50 is 6.82.

Question: What about the pIC50 [5] of the same compound?
Answer: The pIC50 was 6.52.

Question: What about the pIC50 [6] of the same compound?
Answer: The pIC50 was 6.52.
